Measurements: ChEMBL document CHEMBL3352586, “Pyridyl benzamides as a novel class of potent inhibitors for the kinetoplastid Trypanosoma brucei” (J Med Chem, 2014)
Converted amounts (≈) assume the structure as drawn.

How the values were obtained:
[1] = Partition coefficient, log D of the compound at pH 7.4 by HPLC method; assay type: physicochemical; details: octanol/water
How it was run: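 Distribution coefficient at pH 7.4 was measured chromatographically.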

[2] = test system: Plasmodium falciparum; assay: Antimicrobial activity against erythrocytic stage of Plasmodium falciparum NF54 infected in human washed RBC assessed as [3H]-hypoxanthine incorporation incubated for 48 hrs prior to [3H]-hypoxanthine addition measured after 24 hrs by liquid scintillation counting analysis; assay type: functional, organism-based
[3] = test system: L6; assay: Cytotoxicity against rat L6 cells after 70 hrs by alamar blue assay; assay type: cell-based; details: L6, 70 h
How it was run: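 Cytotoxicity on the rat skeletal myoblast L-6 strain, with podophyllotoxin as reference drug.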

[4] = Plasma protein binding in human […] by chromatographic method; assay type: ADME, cell-free; details: read-out: PPB (converted)
How it was run: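 Human plasma protein binding was estimated by a chromatographic method.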

[5] = test system: Trypanosoma cruzi; assay: Antimicrobial activity against amastigote form of Trypanosoma cruzi Tulahuen C2C4 infected in rat L6 cells after 96 hrs by microscopic analysis; details: Tulahuen C2C4, L6, 96 h
[6] = test system: Liver microsome; assay: Intrinsic clearance in human liver microsomes at 1 uM after 60 mins by LC-MS analysis; assay type: ADME; details: 1 h
How it was run: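 In vitro intrinsic clearance was measured in human liver microsomes and expressed per mg protein. A hepatic extraction ratio (E_H) was predicted from the in vitro data.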

[7] = Kinetic solubility of the compound at 10 mg/ml at pH 2 by nephelometry; assay type: physicochemical; details: buffer, read-out: Kinetic_solubility
How it was run: (§1)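 Kinetic solubility was read by nephelometry at pH 2 and pH 6.5 and reported as μg/mL ranges.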

[8] = Kinetic solubility of the compound at 10 mg/ml at pH 6.5 by nephelometry; assay type: physicochemical; details: buffer, read-out: Kinetic_solubility; how it was run: as §1
[9] = test system: Trypanosoma brucei rhodesiense; assay: Antimicrobial activity against bloodstream form of Trypanosoma brucei rhodesiense STIB 900 after 70 hrs by alamar blue assay; assay type: functional, organism-based; details: STIB 900, 70 h
How it was run: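 Trypanosoma brucei rhodesiense STIB 900 bloodstream-form trypomastigotes, with melarsoprol as reference drug.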

[10] = test system: Trypanosoma brucei brucei; assay: Antimicrobial activity against bloodstream form of Trypanosoma brucei brucei 427 after 48 hrs by alamar blue assay; assay type: functional, organism-based; details: Trypanosoma brucei, 427, 48 h
[11] = test system: Leishmania donovani; assay: Antimicrobial activity against amastigote form of Leishmania donovani MHOM/ET/67/L82 after 70 hrs by alamar blue assay; assay type: functional, organism-based; details: MHOM/ET/67/L82, 70 h
How it was run: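 Leishmania donovani MHOM-ET-67/L82 axenic amastigotes, with miltefosine as reference drug.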

[12] = Selectivity index, ratio of IC50 for HEK293 cells to IC50 for Trypanosoma brucei brucei 427; assay type: toxicity, cell-based; details: human, read-out: Ratio IC50
[13] = test system: Liver microsome; assay: Drug metabolism in human liver microsomes assessed as M-2 formation at 10 uM after 60 mins by LC-MS analysis in presence of NADPH; details: 1 h
[14] = test system: Liver microsome; assay: Drug metabolism in human liver microsomes assessed as M+16(II) formation at 1 uM after 60 mins by LC-MS analysis in presence of NADPH/UDPGA; assay type: ADME; details: 1 h
[15] = test system: Trypanosoma brucei brucei; assay: Antimicrobial activity against bloodstream form of Trypanosoma brucei brucei 427 at 10 uM after 48 hrs by alamar blue assay; assay type: functional; details: Trypanosoma brucei, 427, 48 h
[16] = test system: Liver microsome; assay: Drug metabolism in human liver microsomes assessed as M+16(I) formation at 10 uM after 60 mins by LC-MS analysis in presence of NADPH; details: 1 h
[17] = test system: Liver microsome; assay: Drug metabolism in human liver microsomes assessed as M+32 formation at 1 uM after 60 mins by LC-MS analysis in presence of NADPH/UDPGA; assay type: ADME; details: 1 h
[18] = test system: Liver microsome; assay: Drug metabolism in human liver microsomes at 1 uM after 60 mins in absence of NADPH/UDPGA by LC-MS analysis; assay type: ADME; details: 1 h
[19] = test system: Liver microsome; assay: Drug metabolism in human liver microsomes assessed as M+16(II) formation at 10 uM after 60 mins by LC-MS analysis in presence of NADPH; details: 1 h
[20] = test system: Liver microsome; assay: Drug metabolism in human liver microsomes assessed as M+32 formation at 10 uM after 60 mins by LC-MS analysis in presence of NADPH; details: 1 h
[21] = Selectivity index, ratio of IC50 for rat L6 cells to IC50 for bloodstream form of Trypanosoma brucei rhodesiense STIB 900; assay type: toxicity, cell-based; details: read-out: Ratio IC50
How it was run: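 Bloodstream-form trypomastigotes of T. b. rhodesiense STIB 900 run with melarsoprol as reference drug. The counter-screen used the rat skeletal myoblast L-6 line, with podophyllotoxin as reference. The index is the L-6 IC50 divided by the parasite IC50.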

[22] = test system: Trypanosoma brucei brucei; assay: Trypanocidal activity against Trypanosoma brucei brucei after 72 hrs by hemocytometry relative to control; assay type: functional
How it was run: (§2)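 T.b. brucei parasites were seeded and held 24 h at 37 °C/5% CO₂. Compounds were diluted in DMEM and added to give the MIC, defined as the lowest concentration at the plateau (>95% activity) of the Alamar blue assay. Wells were viewed by microscope after 24, 48 and 72 h, and sampled wells were counted by hemocytometer. Percentage killed was taken against puromycin (1.15 μM) and 0.4% DMSO controls, in duplicate.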

[23] = test system: Trypanosoma brucei brucei; assay: Trypanocidal activity against Trypanosoma brucei brucei after 24 hrs by hemocytometry relative to control; assay type: functional; how it was run: as §2
[24] = test system: Trypanosoma brucei brucei; assay: Trypanocidal activity against Trypanosoma brucei brucei after 48 hrs by hemocytometry relative to control; assay type: functional; how it was run: as §2
[25] = test system: Liver microsome; assay: Drug metabolism in human liver microsomes assessed as M-111 formation at 1 uM after 60 mins by LC-MS analysis in presence of NADPH; assay type: ADME; details: 1 h
[26] = test system: Liver microsome; assay: Drug metabolism in human liver microsomes assessed as M+16 formation at 10 uM after 60 mins by LC-MS analysis in presence of NADPH/UDPGA; details: 1 h
[27] = test system: Liver microsome; assay: Drug metabolism in human liver microsomes assessed as M+16 formation at 10 uM after 60 mins by LC-MS analysis in presence of NADPH; details: 1 h
[28] = test system: Liver microsome; assay: Drug level in human liver microsomes treated with N-(5-fluoropyridin-2-yl)-2-methylbenzamide at 10 uM after 60 mins by LC-MS analysis in presence of NADPH; details: 1 h
[29] = test system: Liver microsome; assay: Drug level in human liver microsomes treated with N-(4-chloropyridin-2-yl)-3-fluoro-2-methylbenzamide at 1 uM after 60 mins by LC-MS analysis in presence of NADPH; assay type: ADME; details: 1 h

| Structure (SMILES) | logD [1] | IC50 [2] [µM] | IC50 [3] [µM] | fraction unbound [4] | IC50 [5] [µM] | CLint [6] [µL/min/mg] | solubility kinetic [7] [µg/mL] | solubility kinetic [8] [µg/mL] | IC50 [9] [µM] | IC50 [10] [µM] | IC50 [11] [µM] | selectivity ratio [12] | Activity [22] [%] | Activity [23] [%] | Activity [24] [%] | also measured |
| --- | --- | --- | --- | --- | --- | --- | --- | --- | --- | --- | --- | --- | --- | --- | --- | --- |
| Cc1ccnc(NC(=O)c2ccccc2C)c1 | 2.8 | 124 | 146 | 0.299 | 173 | 129 | > 100 | 25 (≈ 110 µM) | 0.36 | 2.1 | > 133 | > 37 |  |  |  |  |
| Cc1ccccc1C(=O)Nc1cc(Cl)ccn1 | 3.4 | 88 | 224 | 0.134 | 168 | 128 | 25 (≈ 101 µM) | 12.5 (≈ 50.7 µM) | 0.61 | 2.1 | 168 | > 38 |  |  |  |  |
| Cc1ccccc1C(=O)Nc1cc(C#Cc2ccccc2)ccn1 | 4.7 | 9.7 | 198 | 0.017 | 71 | 27 | 1.6 (≈ 5.12 µM) | < 1.6 | 0.061 | 1.7 | > 96 | > 51 |  |  |  |  |
| Cc1ccccc1C(=O)Nc1ccc(F)cn1 | 2.7 |  |  | 0.44 |  | 43 | 25 (≈ 109 µM) | 25 (≈ 109 µM) |  |  |  |  |  |  |  | Drug metabolism [13]: metabolite_detected; Drug metabolism [14]: metabolite_detected; inhibition at 10 µM [15]: 33%; Drug metabolism [16]: metabolite_detected; Drug metabolism [17]: metabolite_detected; Drug metabolism [18]: metabolite_notdetected; Drug metabolism [19]: metabolite_detected; Drug metabolism [20]: metabolite_detected |
| Cc1cc(Br)ccc1C(=O)Nc1ccccn1 | 3.2 | 48 | 193 | 0.119 | 100 | 97 | > 100 | > 100 | 0.045 | 1.1 | > 103 | 60 |  |  |  | selectivity ratio [21]: > 4000 |
| Cc1c(C(=O)Nc2ccccn2)ccc(F)c1F | 2.8 | 17 | 308 | 0.361 | 176 | 154 | 50 (≈ 201 µM) | 25 (≈ 101 µM) | 0.1 | 0.41 | > 121 | 205 | 99.9 | 92 | 99.95 |  |
| Cc1c(F)cccc1C(=O)Nc1cc(Cl)ccn1 | 2.3 |  |  | 0.283 |  | 254 | 12.5 (≈ 47.2 µM) | 12.5 (≈ 47.2 µM) |  | 0.47 |  | 177 | 98.8 | 64.23 | 83.7 | Drug metabolism [25]: metabolite_detected; Drug metabolism [26]: metabolite_detected; Drug metabolism [17]: metabolite_detected; Drug metabolism [27]: metabolite_detected; Drug metabolism [20]: metabolite_detected |
| Cc1ccccc1C(=O)N(O)c1ccc(F)cn1 |  |  |  |  |  |  |  |  |  |  |  |  |  |  |  | Drug metabolism [28]: metabolite_detected |
| Cc1ccccc1C(=O)Nc1ccc(O)cn1 |  |  |  |  |  |  |  |  |  |  |  |  |  |  |  | Drug metabolism [28]: metabolite_detected |
| Cc1c(F)cccc1C(N)=O |  |  |  |  |  |  |  |  |  |  |  |  |  |  |  | Drug metabolism [29]: metabolite_detected |
| N=C(N)c1ccc(OCCCCCOc2ccc(C(=N)N)cc2)cc1 [PENTAMIDINE] |  |  |  |  |  |  |  |  |  |  |  |  | 100 | 58.1 | 100 |  |
| COc1ccc(C[C@H](N)C(=O)N[C@H]2[C@@H](O)[C@H](n3cnc4c(N(C)C)ncnc43)O[C@@H]2CO)cc1 [PUROMYCIN] |  |  |  |  |  |  |  |  |  |  |  |  | 100 | 100 | 100 |  |
